T cruzi repl = blocks replication of Trypanosoma cruzi. T. cruzi beta-gal in NIH3T3, luminescence, 90 h. inhibition, % (concentration not given with the values). actives 1.4% (n = 300,000). AID 1885;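 active = mean inhibition across valid replicates above about 55%, limit read from the data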;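 note: signal also drops with host cell toxicity which is not excluded here; 0% = plate median of DMSO wells and 100% = zero luminescence signal; higher percent means less beta-gal luminescence so fewer parasites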
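Test system: β-gal T. cruzi (Tulahuen C4) inside NIH/3T3 cells / Quantity: 5,000 cells/well / Measured by: luminescence from GalScreen with 0.05% NP40, read after 60 min / Medium: DMEM plus 2% FBS / Measure: parasite load inhibition, % / Reagent: Tulahuen C4 trypomastigotes, 5000/well / Schedule: co-culture of at least 90 h after 3 h attachment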
MPTP block = blocks calcium-induced mitochondrial swelling. inhibition, % at 10 µM. actives 1.4% (n = 360,000). isolated mouse mitochondria, Ca2+ swelling absorbance, 30 min;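 active = inhibition of 50% or more, scaled per plate between neutral and stimulator controls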;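 note: 0% = DMSO wells given calcium and 100% = 1 mM EGTA wells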
Redox H2O2 prof = compounds producing H2O2 with reducing agent – biochemical, NIH compound library profiling, artefact control for MLSCN library redox annotation, primary screen. DTT-dependent redox cycling H2O2, phenol red/HRP absorbance; 100% = 100 µM peroxide control, 0% = buffer. activation, % at 10 µM. actives 0.03% (n = 200,000);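 active = activation of at least 50% relative to the plate's high and low controls in the primary single-dose screen; inactive = activation below 50%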;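 note: compound incubated with DTT at 0.8 mM final as the reducing agent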
L major viab = inhibitors of Leishmania major promastigote growth | Leishmania major promastigotes, resazurin fluorescence viability | inhibition, % at 10 µM | actives 9% (n = 200,000); in the data active = inhibition above about 50%;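 note: promastigotes grown with compound for 44 hours at 28 °C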
Lipid droplet = hepatic lipid droplet formation modulation | AML12 mouse hepatocytes, oleate lipid droplets, BODIPY imaging | inhibition, % at 6.5 µM | actives 0.4% (n = 240,000) | AID 1656;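 active = lipid droplet intensity inhibited by at least 50%, with more than 500 cells counted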
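Assay system: AML12 hepatocytes (mouse); Probe or stimulus: oleic acid at 100 µM to induce lipid droplet formation; Dosing: compound at 6.5 µM only; Schedule: compound with oleate, overnight; Detection: fluorescence imaging, 20x objective, two fields per well; Measure: % inhibition of lipid droplet signal.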
MPTP counter = Rhodamine 123 counter-screen of mitochondrial pore hits. shares compounds with MPTP block. actives 78% (n = 5,000). isolated mitochondria, membrane potential, Rhodamine 123 fluorescence. inhibition, % at 10 µM; in the data active = inhibition above about 22%;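 note: 0% = DMSO vehicle and 100% = positive control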
MPTP abs DR = MPTP inhibition, dose response swelling confirmation; actives 58% (n = 780); AID 651561; IC50, µM; isolated mitochondria swelling, absorbance; shares compounds with MPTP block; in the data active = IC50 below about 20 µM
MPTP cs DR = MPTP inhibitor counter-screen activity, dose response. IC50, µM. AID 651564. isolated mitochondria counterscreen, fluorescence read-out. actives 49% (n = 780). shares compounds with MPTP block; in the data active = IC50 below about 80 µM
The depositor's hits bear a star; i = inactive; nt = no result shown. This is one part of a sample in which hits are shown more often than they occur.

SMILES	T cruzi repl	MPTP block	Redox H2O2 prof	L major viab	Lipid droplet	MPTP counter	others
CCOc1ccccc1C1NC(=O)CCC1[N+](=O)[O-] (stereo not drawn)	-18.5	0.3	nt	nt	20.4	nt
Oc1cc(Cl)cc(Cl)c1Cl	nt	52.5*	nt	nt	nt	80.1*
COc1ccc([N+](=O)[O-])cc1NC(=S)NC(NC(=O)Cc1ccc(OC)c(OC)c1)C(Cl)(Cl)Cl (stereo not drawn)	9.9	65.8*	-8.3	-10.6	nt	51.2*
Cc1nn(CCc2nn[nH]n2)c2nc(-c3ccc(C4CCCCC4)cc3)cc(C(F)(F)F)c12	24.8	59.1*	-1.5	-3.7	-17.2	25.6*
Cc1ccc(CNC(=S)Nc2ccc(C)c([N+](=O)[O-])c2)cc1	-3.5	102.5*	-0.1	-3.3	4.2	97.5*
Fc1ccc(Nc2nc(N3CCOCC3)nc(N3CCOCC3)n2)cc1	9.7	-1.0	nt	nt	4.0	nt
O=C(CCC(=O)Nc1ccccc1)NNS(=O)(=O)c1ccccc1[N+](=O)[O-]	-22.0	-0.7	-1.8	-4.0	-11.1	nt
CCOC(=O)N1CCN(C(=O)c2oc(=O)c3ccccc3c2-c2ccc(C)cc2)CC1	26.2	-0.4	-0.5	2.6	nt	nt
N#C/C(=C\c1ccc(-c2ccc([N+](=O)[O-])cc2)o1)C(=O)Nc1nc(-c2cccs2)cs1	0.0	7.6	nt	nt	17.7	nt
C#CCOCCOCCOCCNc1nc(N2CCN(C(=O)CCCCCCCCCCNC(=O)Cn3cc(CCCCCN)nn3)CC2)nc(N2CCN(C(=O)CCCCCCCCCCNC(=O)[C@H]([C@@H](C)CC)n3cc(CCCCCN)nn3)CC2)n1	nt	162.6*	nt	nt	nt	101.0*
Cc1cc(O)c2c(c1O)C(=O)[C@]13C(=C2O)C(=O)[C@@H]2[C@@H](O)[C@H]1[C@@H]1[C@H](O)[C@H]3C(=O)C3=C(O)c4c(O)cc(C)c(O)c4C(=O)[C@]312	nt	103.9*	nt	nt	nt	-34.4
CCc1nnc(NS(=O)(=O)c2ccc(NC(=S)NC(=O)/C=C/c3ccc(C(C)C)cc3)cc2)s1	-3.3	65.6*	6.7	-8.4	nt	41.6*
CCOC(=O)c1cc(-c2ccc(C)cc2)n(CCC(=O)NC(C)CC)c1C (stereo not drawn)	-1.3	1.2	0.1	5.6	-0.2	nt
COc1ccc2cc(/C=C3\SC(=S)NC3=O)c(N3CCOCC3)nc2c1	-16.9	80.1*	0.0	8.4	24.9	72.0*
O=c1ccc(-c2ccc(S(=O)(=O)Nc3ccc(F)cc3)s2)n[nH]1	23.7	-2.3	nt	nt	-2.9	nt
COC(=O)c1csc(S(=O)(=O)N2CCOCC2)c1OC	-2.1	-1.2	nt	nt	6.5	nt
O=C(C1CCN(S(=O)(=O)c2cnc[nH]2)CC1)N1CCN(c2ccc([N+](=O)[O-])cc2)CC1	-9.6	-0.7	nt	nt	3.1	nt
O=C(CSC1=NS(=O)(=O)c2cc(Cl)ccc2N1)c1ccc(Cl)cc1	-2.1	97.9*	nt	nt	nt	88.3*
Cc1cc(C(=O)N/N=C2\CC(=O)CC(C)(C)C2)c(C)n1-c1ccccc1	24.8	1.7	-0.4	-5.1	9.9	nt
Cc1cc(NC(=O)Nc2ccc(F)c(Cl)c2)no1	12.2	51.3*	1.5	-0.7	3.1	85.4*
O=C(NNc1cccc(Cl)n1)Nc1cccc(C(F)(F)F)c1	-4.2	70.4*	-0.1	40.1	14.6	72.0*
CC(=O)c1c(C)[nH]c(C(=O)CSc2ccc(F)cc2)c1C	16.5	90.4*	nt	nt	-0.3	83.5*
O=[N+]([O-])c1nn(-c2ccc(Cl)cc2)n(O)c1=NCc1ccccc1	13.7	2.7	-0.8	31.9	8.3	nt
NCCCCc1ccc2ccc3cccc4ccc1c2c34	nt	88.8*	nt	nt	nt	-15.4	MPTP abs DR=6.16*;MPTP cs DR=53.3*
O=C(NCc1csc(-c2ccccc2)n1)c1cc(F)cc2c1OCOC2	8.7	0.8	nt	nt	-0.5	nt
SMILES	T cruzi repl	MPTP block	Redox H2O2 prof	L major viab	Lipid droplet	MPTP counter	others
COC(=O)c1cccc(NC(=O)CC2C(=O)NCCN2C(=O)c2ccc(F)cc2F)c1 (stereo not drawn)	-0.5	3.2	nt	nt	-2.1	nt
NC1=NC[C@H](Cc2ccccc2)N1CCCCC1CCCCC1	48.4	82.1*	nt	nt	18.8	48.1*
Cn1c(=O)c2[nH]c(CCCCCCCCc3nc4ccccc4[nH]3)nc2n(C)c1=O	nt	101.9*	nt	nt	nt	93.8*
O=C(Nc1ccccc1Cl)c1sccc1-c1ccccc1	8.9	0.2	nt	nt	0.8	nt
CC(C)(C)c1ccc(OCCNC(=S)Nc2ccccc2)cc1	1.8	92.5*	-0.5	14.5	19.7	89.5*
CC(CNC(=O)c1cc(COc2ccc3ncccc3c2)on1)c1ccccc1 (stereo not drawn)	21.5	98.6*	nt	nt	-3.7	101.5*
CC1(c2ccccc2)NC(=O)N(NC(=O)COC(=O)c2cc(Br)ccc2O)C1=O (stereo not drawn)	-1.0	-0.2	nt	nt	nt	nt
CC(=O)N1c2ccc(S(=O)(=O)N3CCCCC3)cc2CC1C(=O)Nc1ccc(F)cc1C (stereo not drawn)	-7.0	-2.0	nt	nt	-9.6	nt
CCCCC(=O)Nc1nc2ccc(C(=O)OC)cc2s1	47.8	2.7	-0.8	8.7	1.2	nt
CC1CCC2(CC1)NC(=O)N(CC(=O)N1CCN(C(=O)c3ccco3)CC1)C2=O (stereo not drawn)	nt	-0.4	nt	nt	nt	nt
Cc1cc(C)n(C(=O)/C(C#N)=N\Nc2ccccc2[N+](=O)[O-])n1	-7.9	1.7	0.2	-4.2	0.9	nt
O=[N+]([O-])c1cc(C(F)(F)F)cc([N+](=O)[O-])c1NCCNC(=S)Nc1cccc(F)c1	21.3	90.4*	nt	nt	-4.8	78.5*
COc1ccccc1N1CCN(C(=O)c2ccoc2C)CC1	-2.3	77.8*	5.7	-1.8	-7.0	-1.5	MPTP abs DR=>100;MPTP cs DR=>80
O=C(O)c1cc([N+](=O)[O-])cc([N+](=O)[O-])c1N1CCN(c2cccc(C(F)(F)F)c2)CC1	-1.1	1.1	nt	nt	-4.8	nt
O=C(NNC(=O)c1ccccc1O)c1cccc(Br)c1	2.6	0.8	nt	nt	nt	nt
CC(C)(C)CC(C)(C)c1ccc(O)c(Cc2ccc(Cl)cc2Cl)c1	nt	94.8*	nt	nt	nt	5.3	MPTP abs DR=i;MPTP cs DR=6.42*
COc1ccccc1NC(=O)Cn1c(C)cc(=O)c2cccc(OC)c21	-35.1	70.5*	nt	nt	11.5	55.2*
Cc1ccnn1CC(=O)N/N=C/c1ccc([N+](=O)[O-])s1	3.9	0.7	nt	nt	13.6	nt
CC(=O)c1ccc(Nc2nc3ccccc3nc2NS(=O)(=O)c2cccs2)cc1	-7.1	82.9*	nt	nt	-0.4	31.7*

High-throughput results from PubChem.
